Experimental data from different studies.
Target: Serine/threonine-protein kinase PLK3 (PLK3, Homo sapiens, UniProt Q9H4B4)

SMILES	effect on	mode	method	concentration	quantity	result
CNC(=O)c1cc(Oc2ccc(NC(=O)Nc3ccc(Cl)c(C(F)(F)F)c3)cc2)ccn1	enzyme activity	inhibitor		10 µM	inhibition	-14%
CCCOc1ccc(OC)c(F)c1C(=O)c1ccc(C(=O)N[C@@H]2CNC[C@H]2NC(=O)c2ccc3[nH]ncc3c2)cc1	enzyme activity	inhibitor		10 µM	remaining activity	119%
Cc1ccc(Nc2nccc(N(C)c3ccc4c(C)n(C)nc4c3)n2)cc1S(N)(=O)=O	enzyme activity	inhibitor		10 µM	inhibition	-9%
COc1cc(-c2cc(-c3ccc(N4CCNCC4)cc3)cnc2C)cc(OC)c1OC	enzyme activity	inhibitor		1 µM	inhibition	1%
COc1cc2ncnc(Nc3ccc(Oc4ccccc4)c(C)c3C)c2cc1OC	enzyme activity	inhibitor		1 µM	inhibition	-16%
CN([C@@H]1CCc2c(CC(=O)O)c3cc(S(C)(=O)=O)ccc3n2C1)S(=O)(=O)c1ccc(F)cc1	cell-free assay		competition with immobilised ligand	1 µM	remaining binding	70%
CCOc1cc(-c2nncn2C)ccc1Nc1ncc2cc(C)nc(NCC(C)(C)C)c2n1	enzyme activity	inhibitor	FRET	1 µM	inhibition	19%
FC(F)(F)c1ccc2c(c1)nc(-c1cccnc1)n2C1CC1	cell-free assay		competition with immobilised ligand	1 µM	remaining binding	100%
CCN(CC)c1ccc(C2=NNC(=O)CC2C)cc1[N+](=O)[O-] (centres unmarked)	enzyme activity	inhibitor		10 µM	remaining activity	104%
O=C1Nc2ccc(Cl)cc2C1=Cc1cc(Cl)c(O)c(Cl)c1	cell-free assay			0.5 µM	remaining signal	98.2%
COc1ccc2c(O[C@@H]3C[C@H]4C(=O)N[C@]5(C(=O)O)CC5/C=C\CCCCC[C@H](NC(=O)OC5CCCC5)C(=O)N4C3)cc(-c3csc(NC(=O)C(C)C)n3)nc2c1C (some centres unmarked)	cell-free assay		competition with immobilised ligand	1 µM	remaining binding	79%
O=C(CSc1nc2nccnc2c(=O)n1CCc1ccccc1)Nc1nccs1	enzyme activity	inhibitor		10 µM	inhibition	4%
Cc1sc(C(=O)NC2COC2)cc1-n1cc(NC(=O)Nc2c(F)cccc2Cl)cn1	enzyme activity	inhibitor		10 µM	remaining activity	102%
CCOC(=O)c1cc2cc(-c3cc(C(=O)NCc4ccc(C(=O)O)cc4)nn3C)ccc2[nH]1	cell-free assay		competition with immobilised ligand	0.1 µM	remaining binding	70%
N#CCCc1ccc2c(c1)-c1[nH]c3ccc([N+](=O)[O-])cc3c1CC(=O)N2	cell-free assay			0.5 µM	remaining signal	99.7%
CCCOc1ccc([C@H]2[C@H](C(=O)O)[C@@H](c3ccc4c(c3)OCO4)CN2CC(=O)Nc2c(CC)cccc2CC)cc1	cell-free assay		competition with immobilised ligand	1 µM	remaining binding	83%
CCCS(=O)(=O)Nc1ccc(F)c(C(=O)c2c[nH]c3ncc(-c4ccc(Cl)cc4)cc23)c1F	enzyme activity	inhibitor		1 µM	inhibition	< 10%
